ChEMBL document CHEMBL1671800, “Synthesis and antimycobacterial properties of N-substituted 6-amino-5-cyanopyrazine-2-carboxamides” (2011)
Converted amounts (≈) assume the structure as drawn. The source made the active and inactive calls. The calls are words filed in the database; no cut-off is given here.

Key:
[1] = system: Candida albicans; assay: Antifungal activity against Candida albicans ATCC 44859 after 24 hrs by broth microdilution method; assay type: functional
In short: (§1)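 Broth microdilution. Compounds in DMSO were diluted twofold in RPMI 1640 with glutamine, buffered to pH 7.0 with MOPS. Final DMSO was at most 2.5% (v/v). Plates were incubated statically, in the dark and humid, at 35 °C and read at 24 and 48 h.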

[2] = system: Candida tropicalis; assay: Antifungal activity against Candida tropicalis 156 after 24 hrs by broth microdilution method; assay type: functional; in short: as §1
[3] = system: Pichia kudriavzevii; assay: Antifungal activity against Candida krusei E28 after 24 hrs by broth microdilution method; assay type: functional; in short: as §1
[4] = system: Nakaseomyces glabratus; assay: Antifungal activity against Candida glabrata 20/I after 24 hrs by broth microdilution method; assay type: functional; in short: as §1
[5] = system: Trichosporon beigelii; assay: Antifungal activity against Trichosporon beigelii 1188 after 24 hrs by broth microdilution method; assay type: functional; in short: as §1
[6] = system: Aspergillus fumigatus; assay: Antifungal activity against Aspergillus fumigatus 231 after 24 hrs by broth microdilution method; assay type: functional; in short: as §1
[7] = system: Lichtheimia corymbifera; assay: Antifungal activity against Absidia corymbifera 272 after 24 hrs by broth microdilution method; assay type: functional; in short: as §1
[8] = system: Trichophyton mentagrophytes; assay: Antifungal activity against Trichophyton mentagrophytes 445 after 72 hrs by broth microdilution method; assay type: functional
In short: (§2)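 Trichophyton mentagrophytes was tested by twofold broth microdilution in MOPS-buffered RPMI 1640 with glutamine, pH 7.0, with final DMSO at most 2.5% (v/v). Incubation was static, dark and humid at 35 °C, and plates were read at 72 and 120 h.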

[9] = system: Trichophyton mentagrophytes; assay: Antifungal activity against Trichophyton mentagrophytes 445 after 120 hrs by broth microdilution method; assay type: functional; in short: as §2
[10] = system: Candida albicans; assay: Antifungal activity against Candida albicans ATCC 44859 after 48 hrs by broth microdilution method; assay type: functional; in short: as §1
[11] = system: Candida tropicalis; assay: Antifungal activity against Candida tropicalis 156 after 48 hrs by broth microdilution method; assay type: functional; in short: as §1
[12] = system: Pichia kudriavzevii; assay: Antifungal activity against Candida krusei E28 after 48 hrs by broth microdilution method; assay type: functional; in short: as §1
[13] = system: Nakaseomyces glabratus; assay: Antifungal activity against Candida glabrata 20/I after 48 hrs by broth microdilution method; assay type: functional; in short: as §1
[14] = system: Trichosporon beigelii; assay: Antifungal activity against Trichosporon beigelii 1188 after 48 hrs by broth microdilution method; assay type: functional; in short: as §1
[15] = system: Aspergillus fumigatus; assay: Antifungal activity against Aspergillus fumigatus 231 after 48 hrs by broth microdilution method; assay type: functional; in short: as §1
[16] = system: Lichtheimia corymbifera; assay: Antifungal activity against Absidia corymbifera 272 after 48 hrs by broth microdilution method; assay type: functional; in short: as §1
[17] = system: Mycobacterium tuberculosis; assay: Antimycobacterial activity against Mycobacterium tuberculosis H37Rv CNCTC My 331/88 after 14 days by microdilution method; assay type: functional; conditions: H37Rv CNCTC My 331/88, 336 h
In short: (§3)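 Compounds in DMSO were diluted in Šula's semisynthetic medium, pH 5.5, to final 200–3.125 μg/mL, with DMSO at most 1% (v/v). Mycobacteria were added as a suspension in isotonic saline and grown at 37 °C. MIC was read visually after 14 days as the lowest concentration inhibiting growth.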

[18] = system: Mycobacterium kansasii; assay: Antimycobacterial activity against Mycobacterium kansasii CNCTC My 235/80 after 6 days by microdilution method; assay type: functional; conditions: CNCTC My 235/80, 144 h
In short: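 Compounds were dissolved in DMSO and diluted in Šula's semisynthetic medium at pH 5.5, at final concentrations of 200 to 3.125 μg/mL in twofold steps; DMSO stayed ≤1% v/v. The strain was added as a suspension in isotonic saline and incubated at 37 °C. Growth was read visually after 6 days; MIC is the lowest concentration that inhibited growth. Pyrazinamide served as standard.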

[19] = system: Mycobacterium avium; assay: Antimycobacterial activity against Mycobacterium avium CNCTC My 80/72 after 14 days by microdilution method; assay type: functional; conditions: CNCTC My 80/72, 336 h; in short: as §3
[20] = system: Mycobacterium avium; assay: Antimycobacterial activity against Mycobacterium avium CNCTC My 152/73 after 14 days by microdilution method; assay type: functional; conditions: CNCTC My 152/73, 336 h; in short: as §3
[21] = system: Staphylococcus aureus; assay: Antibacterial activity against Staphylococcus aureus CCM 4516/08 after 24 to 48 hrs by broth microdilution method; assay type: functional, organism-based
In short: (§4)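 Strains subcultured on Mueller-Hinton agar at 35 °C and passaged onto MHA before testing. Inoculum suspended in sterile 0.85% saline and adjusted to 0.5 McFarland (1.5×10^8 CFU/mL). Compounds in DMSO (final ≤1% v/v) in Mueller-Hinton broth at pH 7.0, with medium and DMSO-alone controls. Static incubation at 35 °C; MIC taken as 95% growth inhibition versus control at 24 and 48 h.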

[22] = system: Escherichia coli; assay: Antibacterial activity against Escherichia coli CCM 4517 after 24 to 48 hrs by broth microdilution method; assay type: functional, organism-based; in short: as §4
[23] = system: Pseudomonas aeruginosa; assay: Antibacterial activity against Pseudomonas aeruginosa CCM 1961 after 24 to 48 hrs by broth microdilution method; assay type: functional, organism-based; in short: as §4
[24] = system: Staphylococcus aureus; assay: Antibacterial activity against methicillin-resistant Staphylococcus aureus H 5996/08 after 24 to 48 hrs by broth microdilution method; assay type: functional, organism-based
In short: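 Strains were subcultured on Mueller-Hinton agar at 35 °C, and the inoculum was suspended in 0.85% saline to 0.5 McFarland (1.5×10^8 CFU/mL). Microdilution was done in Mueller-Hinton broth, pH 7.0, with final DMSO at most 1% (v/v). MIC, set at 95% growth inhibition versus control, was read after 24 and 48 h of static incubation at 35 °C.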

[25] = system: Staphylococcus epidermidis; assay: Antibacterial activity against Staphylococcus epidermidis H 6966/08 after 24 to 48 hrs by broth microdilution method; assay type: functional, organism-based
[26] = system: Enterobacter sp.; assay: Antibacterial activity against Enterobacter sp. J 14365/ 08 after 24 to 48 hrs by broth microdilution method; assay type: functional, organism-based
[27] = system: Klebsiella pneumoniae; assay: Antibacterial activity against Klebsiella pneumoniae D11750/08 after 24 to 48 hrs by broth microdilution method; assay type: functional, organism-based
[28] = system: Klebsiella pneumoniae; assay: Antibacterial activity against ESBL-positive Klebsiella pneumoniae J 14368/08 after 24 to 48 hrs by broth microdilution method; assay type: functional, organism-based

Row | Compound | MIC [17] | MIC [18] | MIC [19] | MIC [20] | Activity [21] | Activity [22] | Activity [23] | Activity [24] | Activity [25] | Activity [26] | Activity [27] | Activity [28] | also measured
1 | OC(Cn1cncn1)(Cn1cncn1)c1ccc(F)cc1F [FLUCONAZOLE] |  |  |  |  |  |  |  |  |  |  |  |  | MIC ([1]; ATCC 44859, 24 h): 0.24 µM (≈ 0.0735 µg/mL); MIC ([2]; Candida tropicalis, 156, 24 h): > 500 µM; MIC ([3]; E28, 24 h): 125 µM (≈ 38.3 µg/mL); MIC [4]: 62.5 µM (≈ 19.1 µg/mL); MIC ([5]; Trichosporon beigelii, 1188, 24 h): 250 µM (≈ 76.6 µg/mL); MIC ([6]; Aspergillus fumigatus, 231, 24 h): > 500 µM; MIC ([7]; Lichtheimia corymbifera, 272, 24 h): > 500 µM; MIC ([8]; Trichophyton mentagrophytes, 445, 72 h): 7.81 µM (≈ 2.39 µg/mL); MIC ([9]; Trichophyton mentagrophytes, 445, 120 h): 125 µM (≈ 38.3 µg/mL); MIC ([10]; ATCC 44859, 48 h): 0.24 µM (≈ 0.0735 µg/mL); MIC ([11]; Candida tropicalis, 156, 48 h): > 500 µM; MIC ([12]; E28, 48 h): 250 µM (≈ 76.6 µg/mL); MIC [13]: 250 µM (≈ 76.6 µg/mL); MIC ([14]; Trichosporon beigelii, 1188, 48 h): 500 µM (≈ 153 µg/mL); MIC ([15]; Aspergillus fumigatus, 231, 48 h): > 500 µM; MIC ([16]; Lichtheimia corymbifera, 272, 48 h): > 500 µM
2 | CCCNc1nc(C(N)=O)cnc1C#N | 50 µg/mL (≈ 244 µM) | > 200 µg/mL | > 200 µg/mL | > 200 µg/mL | inactive | inactive | inactive | inactive | inactive | inactive | inactive | inactive | 
3 | CCN(CC)c1nc(C(N)=O)cnc1C#N | > 200 µg/mL | > 200 µg/mL | > 200 µg/mL | > 200 µg/mL | inactive | inactive | inactive | inactive | inactive | inactive | inactive | inactive | 
4 | N#Cc1ncc(C(N)=O)nc1NC1CCCCCC1 | > 200 µg/mL | > 200 µg/mL | > 200 µg/mL | > 200 µg/mL | inactive | inactive | inactive | inactive | inactive | inactive | inactive | inactive | 
5 | NYSTATIN |  |  |  |  |  |  |  |  |  |  |  |  | MIC [1]: 0.98 µM; MIC [2]: 1.95 µM; MIC [3]: 1.95 µM; MIC [4]: 1.95 µM; MIC [5]: 1.95 µM; MIC [6]: 1.95 µM; MIC [7]: 15.6 µM; MIC [8]: 3.9 µM; MIC [9]: 7.81 µM; MIC [10]: 1.95 µM; MIC [11]: 3.9 µM; MIC [12]: 3.9 µM; MIC [13]: 1.95 µM; MIC [14]: 1.95 µM; MIC [15]: 3.9 µM; MIC [16]: 31.2 µM
6 | CN1CCN(c2nc(C(N)=O)cnc2C#N)CC1 | > 200 µg/mL | > 200 µg/mL | > 200 µg/mL | > 200 µg/mL | inactive | inactive | inactive | inactive | inactive | inactive | inactive | inactive | 
7 | CCNc1nc(C(N)=O)cnc1C#N | 100 µg/mL (≈ 523 µM) | > 200 µg/mL | > 200 µg/mL | > 200 µg/mL | inactive | inactive | inactive | inactive | inactive | inactive | inactive | inactive | 
8 | CCCCCCCCNc1nc(C(N)=O)cnc1C#N | > 200 µg/mL | > 200 µg/mL | > 200 µg/mL | > 200 µg/mL | inactive | inactive | inactive | inactive | inactive | inactive | inactive | inactive | 
